Source: ChEMBL document CHEMBL4364306, “Structure-activity relationships of thiazole and benzothiazole derivatives as selective cannabinoid CB2 agonists with in vivo anti-inflammatory properties” (Eur J Med Chem, 2019)
The source made the active and inactive calls. No cut-off for these calls is given here.

What was measured:
Cannabinoid receptor 1 [1] = target: T1, Cannabinoid receptor 1 (Homo sapiens, UniProt P21554); test: Displacement of [3H]CP55940 from recombinant human CB1R expressed in HEK293 cell membranes at 10 uM incubated for 90 mins relative to control
Cannabinoid receptor 1 [2] = target: T1, Cannabinoid receptor 1; test: Antagonist activity at N-terminal Flag epitope tagged CB1 (unknown origin) expressed in HTLA cells assessed as decrease in CP55940-induced beta-arrestin recruitment pretreated with non-selective cannabinoid receptor agonist CP55940 for 30 mins and measured after 20 mins by Tango assay; assay type: cell-based
Cannabinoid receptor 2 [3] = target: T2, Cannabinoid receptor 2 (Homo sapiens, UniProt P34972); test: Antagonist activity at N-terminal Flag epitope tagged CB2 (unknown origin) expressed in HTLA cells assessed as decrease in CP55940-induced beta-arrestin recruitment pretreated with non-selective cannabinoid receptor agonist CP55940 for 30 mins and measured after 20 mins by Tango assay; assay type: cell-based
Cannabinoid receptor 2 [4] = target: T2, Cannabinoid receptor 2; test: Agonist activity at N-terminal Flag epitope tagged CB2 (unknown origin) expressed in HTLA cells assessed as increase of beta-arrestin recruitment by Tango assay; assay type: cell-based
Summary of the method: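 β-arrestin Tango assay: HTLA cells transfected overnight with GPCR tango constructs, plated at 15,000 cells/well in DMEM with 1% dFBS, recovered ≥6 h. Drugs in Tango buffer (20 mM HEPES, 1x HBSS, pH 7.40) added overnight, full concentration-response (maximum 30 µM). BrightGlo reagent, 20 min room temperature in dark, luminescence read.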

Cannabinoid receptor 2 [5] = target: T2, Cannabinoid receptor 2; test: Displacement of [3H]CP55940 from recombinant human CB2R expressed in HEK293 cell membranes at 10 uM incubated for 90 mins relative to control
Cannabinoid receptor 1 [6] = target: T1, Cannabinoid receptor 1; test: Agonist activity at N-terminal Flag epitope tagged CB1 (unknown origin) expressed in HTLA cells assessed as increase of beta-arrestin recruitment by Tango assay; assay type: cell-based
Summary of the method: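 HTLA cells transfected overnight with GPCR Tango constructs, plated at 15,000 cells/well in DMEM with 1% dFBS and allowed to recover at least 6 h. Compounds in Tango buffer (20 mM HEPES, 1x HBSS, pH 7.40) added overnight, full concentration-response up to 30 µM against CP-55,940 as reference agonist. BrightGlo reagent added for 20 min at room temperature in the dark, then luminescence read.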

Homo sapiens = organism: Homo sapiens; test: Selectivity index, ratio of Ki for recombinant human CB1R expressed in HEK293 cell membranes to Ki for recombinant human CB2R expressed in HEK293 cell membranes; assay type: cell-based
Cannabinoid receptor 2 [7] = target: T2, Cannabinoid receptor 2; test: Agonist activity at recombinant human CB2R expressed in CHOK1 cells assessed as inhibition of NKH477-stimulated intracellular cAMP levels after 30 mins by chemiluminescent detection based cAMP Hunter assay; assay type: functional, cell-based
Summary of the method: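 CHO-K1 cells overexpressing human CB2R, plated 30,000 cells/well, overnight 37 °C, 5% CO2. Compound dose-responses incubated 30 min at 37 °C with NKH-477 (25 µM) to stimulate adenylate cyclase. Enzyme fragment complementation chemiluminescence read. Normalised to NKH-477 alone as 100%; mean ± SEM of three independent experiments in triplicate.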

T1 sequence (P21554 whole entry): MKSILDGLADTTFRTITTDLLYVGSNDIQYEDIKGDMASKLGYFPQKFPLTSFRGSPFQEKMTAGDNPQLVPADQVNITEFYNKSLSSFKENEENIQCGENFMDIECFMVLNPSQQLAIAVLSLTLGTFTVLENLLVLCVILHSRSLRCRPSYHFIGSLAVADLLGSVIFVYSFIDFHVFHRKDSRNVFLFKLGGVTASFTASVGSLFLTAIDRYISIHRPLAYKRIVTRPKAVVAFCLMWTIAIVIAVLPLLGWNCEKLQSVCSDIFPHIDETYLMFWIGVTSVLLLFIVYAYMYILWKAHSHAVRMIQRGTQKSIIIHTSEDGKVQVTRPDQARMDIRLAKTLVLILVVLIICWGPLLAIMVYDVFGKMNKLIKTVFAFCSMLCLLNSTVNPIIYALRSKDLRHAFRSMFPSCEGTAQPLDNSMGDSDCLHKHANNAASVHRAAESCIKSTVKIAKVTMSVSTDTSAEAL
T2 sequence (P34972 whole entry): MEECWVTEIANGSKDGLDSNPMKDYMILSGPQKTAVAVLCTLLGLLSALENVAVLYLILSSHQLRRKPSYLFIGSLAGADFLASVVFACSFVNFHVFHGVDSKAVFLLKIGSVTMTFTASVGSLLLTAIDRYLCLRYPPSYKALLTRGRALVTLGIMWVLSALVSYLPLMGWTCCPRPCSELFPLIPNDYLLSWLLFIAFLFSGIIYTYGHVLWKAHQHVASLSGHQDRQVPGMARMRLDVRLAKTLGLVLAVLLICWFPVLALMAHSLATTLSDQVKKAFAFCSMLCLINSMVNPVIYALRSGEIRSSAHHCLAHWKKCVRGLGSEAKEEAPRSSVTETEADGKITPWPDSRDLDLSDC

SMILES	Activity (Cannabinoid receptor 1 [1])	EC50 (Cannabinoid receptor 1 [2]) [µM]	EC50 (Cannabinoid receptor 2 [3]) [µM]	EC50 (Cannabinoid receptor 2 [4]) [µM]	Activity (Cannabinoid receptor 2 [5])	EC50 (Cannabinoid receptor 1 [6]) [µM]	Ratio Ki (Homo sapiens)	EC50 (Cannabinoid receptor 2 [7]) [µM]
Cc1ccc(Cn2nc(C(=O)N[C@@H]3C(C)(C)[C@@H]4CC[C@@]3(C)C4)cc2-c2ccc(Cl)c(C)c2)cc1	Active							
Cc1nc(C)c(C(=O)NCc2ccccc2)s1	Active	> 30	> 30	> 30	Active	> 30		
Cc1nc(-c2ccccc2)sc1C(=O)NC12CC3CC(CC(C3)C1)C2	Active	> 30	> 30	> 30	Active	> 30	> 22	
O=C(Nc1nc2ccccc2s1)c1cccc(C(F)(F)F)c1	Active	> 30	> 30	> 30	Active	> 30		
Cc1nc(-c2ccccc2)sc1C(=O)NCc1ccccc1	Active	> 30	> 30	> 30	Active	> 30		
Cc1nc(C(C)(C)C)sc1C(=O)NC12CC3CC(CC(C3)C1)C2	Active	> 30	> 30	3.98	Active	> 30	> 25	
O=C(Nc1ccc2ccccc2c1)c1nc2ccccc2s1	Active	> 30	> 30	> 30	Active	> 30		
Cc1nc(-c2ccccc2)sc1C(=O)NC1CC1	Active	> 30	> 30	> 30	Active	> 30		
O=C(Nc1nc2ccccc2s1)c1ccc(C(F)(F)F)cc1	Active	> 30	> 30	> 30	Active	> 30		
O=C(Nc1cccc2ccccc12)c1nc2ccccc2s1	Active	> 30	> 30	> 30	Active	> 30		
O=C(NCc1ccccc1Cl)c1nc2ccccc2s1	Active	> 30	> 30	3.31	Active	> 30	> 9	
Cc1nc(-c2ccccc2)sc1C(=O)NCc1ccccc1F	Active	> 30	> 30	> 30	Active	> 30		
O=C(NCc1ccccc1)c1nc2ccccc2s1	Active	> 30	> 30	> 30	Active	> 30		
Cc1nc(C)c(C(=O)NC23CC4CC(CC(C4)C2)C3)s1	Active	> 30	> 30	> 30	Active	> 30	> 6	
CCCCCn1/c(=N/C(=O)c2cccc3ccccc23)sc2ccccc21	Active	> 30	> 30	0.0129	Active	0.126	22.2	0.068
CCCCCCNC(=O)c1sc(-c2ccccc2)nc1C	Active	> 30	> 30	> 30	Active	> 30		

SMILES	Activity (Cannabinoid receptor 1 [1])	EC50 (Cannabinoid receptor 1 [2]) [µM]	EC50 (Cannabinoid receptor 2 [3]) [µM]	EC50 (Cannabinoid receptor 2 [4]) [µM]	Activity (Cannabinoid receptor 2 [5])	EC50 (Cannabinoid receptor 1 [6]) [µM]	Ratio Ki (Homo sapiens)	EC50 (Cannabinoid receptor 2 [7]) [µM]
Cc1nc(-c2ccccc2)sc1C(=O)N1CCOCC1	Active	> 30	> 30	> 30	Active	> 30	> 3	
Cc1nc(-c2ccccc2)sc1C(=O)NC1CCCCC1	Active	> 30	> 30	> 30	Active	> 30		
O=C(NC12CC3CC(CC(C3)C1)C2)c1nc2ccccc2s1	Active	> 30	> 30	> 30	Active	> 30	> 121	
CCCCCn1/c(=N\C(=O)C23CC4CC(CC(C4)C2)C3)sc2ccccc21	Active	> 30	> 30	0.0263	Active	1.62	120	0.057
Cc1nc(-c2ccccc2)sc1C(=O)NCc1ccc(F)cc1	Active	> 30	> 30	> 30	Active	> 30		
Cc1nc(-c2ccccc2)sc1C(=O)NCc1ccccc1Cl	Active	> 30	> 30	> 30	Active	> 30		
O=C(NCC1CCCCC1)c1nc2ccccc2s1	Active	> 30	> 30	> 30	Active	> 30	> 7	
CCCCCn1/c(=N/C(=O)c2ccc(C(F)(F)F)cc2)sc2ccccc21	Active	> 30	> 30	2.51	Active	> 30	393	
Cc1nc(-c2ccccc2)sc1C(=O)NC1CCCC1	Active	> 30	> 30	> 30	Active	> 30		
Cc1nc(-c2ccccc2)sc1C(=O)NC1CCCc2ccccc21 (stereo not drawn)	Active	> 30	> 30	> 30	Active	> 30	> 4	
Cc1nc(-c2ccccc2)sc1C(=O)NCC1CCCCC1	Active	> 30	> 30	> 30	Active	> 30		
Cc1nc(C)c(C(=O)NC2CCCc3ccccc32)s1 (stereo not drawn)	Active	1.17	0.437	> 30	Active	> 30		
O=C(NC1CCCc2ccccc21)c1nc2ccccc2s1 (stereo not drawn)	Active	> 30	> 30	> 30	Active	> 30	3	
O=C(Nc1nc2ccccc2s1)C12CC3CC(CC(C3)C1)C2	Active	> 30	> 30	> 30	Active	> 30	> 36	
O=C(Nc1nc2ccccc2s1)c1cccc2ccccc12	Active	> 30	> 30	> 30	Active	> 30	> 7	
CCCCNC(=O)c1sc(-c2ccccc2)nc1C	Active	> 30	> 30	> 30	Active	> 30		
